From ChEMBL document CHEMBL1147285, “A mammalian cell agar-diffusion assay for the detection of toxic compounds” (J Nat Prod, 1989) come the findings set out here.

The source made the active and inactive calls. The calls are words filed in the database; no cut-off is given here. Numbered stars: 1 amine (or outer) side, 2 acyl side, 3 side chain; on linkers, the order of the positions; unused ones are H or OH. Bridge positions count the residues as written; N and C are the ends. Square brackets hold non-standard residues; d marks the D form. Peptide text beside a SMILES is read from it. I, II: the chains in the order shown. Actinocin(1to9) = Cc1c2oc3c(C)ccc(C(=O)[*:2])c3nc-2c(C(=O)[*:1])c(N)c1=O; NMeV = CN[C@H](C(=O)O)C(C)C; Sar = CNCC(=O)O

Test [1] relates to HT-29. The experiment in a line: Antiproliferative activity against human HT-29 cells after 96 hrs by MTT assay. It counts as functional, cell-based. The following applies: HT-29, 96 h. Background: Tetrazolium dyes change colour on reduction, which living cells bring about.
Test [2] relates to HT-29. As to the kind of experiment: Antiproliferative activity against human HT-29 cells at 10 ug after 48 hrs by two-layer agar-diffusion method. It counts as functional, cell-based. The procedure, abridged:
(§1)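 Compound (0.01-10 µg) spotted on Si gel pieces, air-dried, placed face down on 1.5% Noble agar in PBS-growth medium (20:80) for 60 min diffusion. After removal, cells (2 X 10^6/ml) in 0.3% low-temperature agarose overlaid; 48 h incubation. Cytotoxic zones shown by MTT (5 mg/ml in growth medium) over agarose; absence of zone scored as not detected.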

The subject of test [3] is HT-29. As to the kind of experiment: Antiproliferative activity against human HT-29 cells at 1 ug after 48 hrs by two-layer agar-diffusion method. The following applies: for zone of inhibition at 1 µg/disc: read-out: IZ. It counts as functional. The procedure, abridged:
as §1

Test [4] has as its system HT-29. As to the kind of experiment: Antiproliferative activity against human HT-29 cells at 0.1 ug after 48 hrs by two-layer agar-diffusion method. It counts as functional. The conditions noted are these: for zone of inhibition at 0.1 µg/disc: read-out: IZ. The essentials:
as §1
(In general: Agar diffusion results depend on both activity and mobility in agar.)

Test [5] relates to HT-29. As to the kind of experiment: Antiproliferative activity against human HT-29 cells at 0.01 ug after 48 hrs by two-layer agar-diffusion method. It counts as functional. The following applies: for zone of inhibition at 0.01 µg/disc: read-out: IZ. The essentials:
as §1

For test [6], the system named is P388. The experiment in a line: Antiproliferative activity against mouse P388 cells after 48 hrs by MTT assay. It counts as functional, cell-based. The following applies: P388, 48 h. The essentials: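 Uncloned P-388 in RPMI 1640 + 10% horse serum, gentamicin 50 µg/ml; 200-µl cultures at 1 X 10' cells/ml with or without drug, 48 h exposure. MTT (5 mg/ml in medium, 75 µl) added for 90 min, formazan read at 570 nm; absorbance normalized to untreated wells; IC50 by linear regression of logit-transformed data.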

For test [7], the system named is P388. The experiment in a line: Antiproliferative activity against mouse P388 cells at 1 ug after 48 hrs by two-layer agar-diffusion method. It counts as functional. The following applies: read-out: IZ. The procedure, abridged: as §1
Test [8] concerns P388. The experiment in a line: Antiproliferative activity against mouse P388 cells at 0.1 ug after 48 hrs by two-layer agar-diffusion method. Format: functional. The conditions noted are these: for zone of inhibition at 0.1 µg/disc: read-out: IZ. The procedure, abridged: as §1
In test [9] the test system is P388. The experiment in a line: Antiproliferative activity against mouse P388 cells at 0.01 ug after 48 hrs by two-layer agar-diffusion method. The conditions noted are these: for zone of inhibition at 0.01 µg/disc: read-out: IZ. Format: functional. The procedure, abridged:
as §1

Regarding `COc1cc(NS(C)(=O)=O)ccc1Nc1c2ccccc2nc2ccccc12` [AMSACRINE], the IC50 with HT-29 [1] stood at 559 nM; with P388 [6], 229 nM. Also, the outcome in the test with HT-29 [2], in the test with HT-29 [3], with HT-29 [4], in the test on HT-29 [5] and in the test on P388 [9] was inactive. Besides, the zone of inhibition at 1 µg/disc in the test with P388 [7] worked out at 20 mm. In addition, in the test on P388 [8], the zone of inhibition at 0.1 µg/disc was 10 mm.

For the compound `Nc1ccn([C@@H]2O[C@H](CO)[C@@H](O)[C@@H]2O)c(=O)n1` [CYTARABINE], the IC50 was determined as 66 nM in the test on HT-29 [1] and 1230 nM in the test on P388 [6]. Further, the result in the test on HT-29 [2], in the test on HT-29 [3], in the test with HT-29 [4] and in the test with HT-29 [5] was inactive. For the same compound, in the test with P388 [7], the zone of inhibition at 1 µg/disc was greater than 40 mm. The zone of inhibition at 0.1 µg/disc in the test with P388 [8] stood at 20 mm. Besides, the zone of inhibition at 0.01 µg/disc in the test with P388 [9] was found to be 10 mm.

On to `Cc1c2oc3c(C)ccc(C(=O)N[C@@H]4C(=O)N[C@H](C(C)C)C(=O)N5CCC[C@H]5C(=O)N(C)CC(=O)N(C)[C@@H](C(C)C)C(=O)O[C@@H]4C)c3nc-2c(C(=O)N[C@@H]2C(=O)N[C@H](C(C)C)C(=O)N3CCC[C@H]3C(=O)N(C)CC(=O)N(C)[C@@H](C(C)C)C(=O)O[C@@H]2C)c(N)c1=O` [DACTINOMYCIN] (I: T[dV]P[Sar][NMeV] / II: T[dV]P[Sar][NMeV]; ester I:1-I:C, II:1-II:C; linker I:N-II:N via Actinocin(1to9)), for which the IC50 was 223 nM in the test on HT-29 [1] and 0.2 nM with P388 [6]. Besides, the result with HT-29 [2], in the test with HT-29 [3], in the test with HT-29 [4], in the test with HT-29 [5], with P388 [8] and in the test with P388 [9] was inactive. For the same compound, in the test with P388 [7], the zone of inhibition at 1 µg/disc was 5 mm.

As to `COc1cc([C@@H]2c3cc4c(cc3[C@H](O)[C@H]3COC(=O)[C@H]23)OCO4)cc(OC)c1OC` [PODOFILOX], the half-maximal inhibitory concentration (IC50) with HT-29 [1] was 11 nM; with P388 [6], 5.9 nM. Further, the zone of inhibition at 1 µg/disc in the test on HT-29 [3] is greater than 40 mm; in the test with P388 [7] it was 40 mm. Also, the zone of inhibition at 0.1 µg/disc in the test on HT-29 [4] was greater than 40 mm; in the test on P388 [8], 32.5 mm. Also, the zone of inhibition at 0.01 µg/disc in the test with HT-29 [5] was found to be 25 mm; in the test with P388 [9], 12.5 mm.

As to `CC[C@]1(O)C[C@@H]2CN(CCc3c([nH]c4ccccc34)[C@@](C(=O)OC)(c3cc4c(cc3OC)N(C)[C@H]3[C@@](O)(C(=O)OC)[C@H](OC(C)=O)[C@]5(CC)C=CCN6CC[C@]43[C@@H]65)C2)C1` [VINBLASTINE], the IC50 was 4 nM in the test on HT-29 [1] and 0.7 nM with P388 [6]. Also, the zone of inhibition at 1 µg/disc is 40 mm in the test on HT-29 [3] and greater than 40 mm in the test with P388 [7]. Further, the zone of inhibition at 0.1 µg/disc worked out at 25 mm in the test on HT-29 [4] and 32.5 mm with P388 [8]. Besides, the values for the zone of inhibition at 0.01 µg/disc in the test with HT-29 [5] and with P388 [9] were 10 mm and 12.5 mm, respectively.

As for `CC[C@]1(O)C[C@H]2CN(CCc3c([nH]c4ccccc34)[C@@](C(=O)OC)(c3cc4c(cc3OC)N(C=O)[C@H]3[C@@](O)(C(=O)OC)[C@H](OC(C)=O)[C@]5(CC)C=CCN6CC[C@]43[C@@H]65)C2)C1` [VINCRISTINE], the IC50 was found to be 7 nM in the test on HT-29 [1] and 1.2 nM in the test with P388 [6]. The zone of inhibition at 1 µg/disc in the test with HT-29 [3] is 30 mm; in the test on P388 [7] it was greater than 40 mm. In addition, the zone of inhibition at 0.1 µg/disc amounted to 15 mm with HT-29 [4] and 32.5 mm in the test on P388 [8]. Besides, the outcome in the test with HT-29 [5] was inactive. Further, the zone of inhibition at 0.01 µg/disc with P388 [9] was 12.5 mm.

What is called IC50 is the concentration needed to halve the response being measured. A high value points to a need for much substance.
